Read-outs that look alike come from different tables or passages of the source.
Assays:
CYP2C:TG haplotype [1] = conditions: adults; cited from earlier work
CYP2C:TG haplotype [2] = conditions: cited from earlier work
CYP2C:TG haplotype [3] = type: in vivo, human (children aged 6–21 years)
Procedure, shortened: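 Children, fasted ≥4 h, received one proton pump inhibitor dose per visit. 12–14 serum samples were taken to 10 h post-dose and assayed by LC/MS/MS or reverse-phase HPLC. Clearance was dose/AUCtotal (AUClast + Cn/kel), weight-normalized. Genotyping was by TaqMan real-time PCR or NGS panel. Regression on CYP2C19*1 and *17 counts was compared with regression adding CYP2C:TG count. Outcomes were log-transformed as needed, with bootstrap 95% CI.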

| Structure (SMILES) | impact of CYP2C:TG alleles on CYP2C19 PK or metabolic phenotype (CYP2C:TG haplotype [1]) | CYP2C19 activity associated with CYP2C:TG haplotype, from serum concentrations (CYP2C:TG haplotype [2]) | impact of the CYP2C:TG haplotype on the PK (CYP2C:TG haplotype [3]; PO) | other results |
| --- | --- | --- | --- | --- |
| CN(C)CCCC1(c2ccc(F)cc2)OCc2cc(C#N)ccc21 (stereo not drawn) [citalopram] | No appreciable impact | – | – | – |
| CN(C)CCC[C@@]1(c2ccc(F)cc2)OCc2cc(C#N)ccc21 [escitalopram] | – | increased CYP2C19 activity | – | metabolism associated with CYP2C:TG haplotype (CYP2C:TG haplotype [2]; activity similar to CYP2C19*17/*17 diplotype): ultrarapid metabolism |
| Cc1c(OCC(F)(F)F)ccnc1C[S+]([O-])c1nc2ccccc2[nH]1 (stereo not drawn) [lansoprazole] | – | – | negligible | Scaled coefficient (95% CI) for CYP2C:TG allele count (CYP2C:TG haplotype [3]; outcome Cmax (adj) scaled to SD 1, oral): 0.24–0.35 |
| COc1ccnc(C[S+]([O-])c2nc3ccc(OC(F)F)cc3[nH]2)c1OC (stereo not drawn) [pantoprazole] | – | – | negligible | impact of the CYP2C:TG haplotype on the PK (CYP2C:TG haplotype [3]; IV): negligible; Scaled coefficient (95% CI) for CYP2C:TG allele count (CYP2C:TG haplotype [3]; outcome Clearance (adj) scaled to SD 1, IV): 0.24–0.35; Scaled coefficient (95% CI) for CYP2C:TG allele count (CYP2C:TG haplotype [3]; outcome Clearance scaled to SD 1, IV): 0.24–0.35; Scaled coefficient (95% CI) for CYP2C:TG allele count (CYP2C:TG haplotype [3]; outcome Cmax scaled to SD 1, oral): 0.24–0.35 |
| CN[C@H]1CC[C@@H](c2ccc(Cl)c(Cl)c2)c2ccccc21 [sertraline] | No appreciable impact | increased CYP2C19 activity | – | – |

From article PMC11022290 (Clinical and Translational Science, 2024)
